Data reported in ChEMBL document CHEMBL1165988, “Dithiolopyrrolone antibiotic formation induced by adding valeric acid to the culture broth of Saccharothrix algeriensis” (2010).
In brackets after ≈: the same amount, converted by molar mass.

Experiments:
Format in all cases: functional
Listeria monocytogenes = assay: Antimicrobial activity against Listeria monocytogenes CIP 82110 after 24 to 48 hrs by agar dilution method
How it was run: (§1)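 MIC determined by conventional agar dilution on ISP2 medium; bacterial plates incubated at 37 °C and read for growth inhibition after 24-48 h; each test repeated four times.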

Micrococcus luteus = assay: Antimicrobial activity against Micrococcus luteus ATCC 9314 after 24 to 48 hrs by agar dilution method; how it was run: as §1
Umbelopsis ramanniana = assay: Antimicrobial activity against Mucor ramannianus NRRL 1829 after 48 to 72 hrs by agar dilution method
How it was run: (§2)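 Filamentous fungi and yeasts tested by conventional agar dilution on ISP2 medium to give MIC; plates incubated at 28 °C and read after 48-72 h; each test repeated four times.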

Fusarium culmorum = assay: Antimicrobial activity against Fusarium culmorum after 48 to 72 hrs by agar dilution method; how it was run: as §2
Fusarium graminearum = assay: Antimicrobial activity against Fusarium graminearum after 48 to 72 hrs by agar dilution method
How it was run: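 Agar dilution MIC on ISP2 medium; fungal plates incubated 48-72 h at 28 °C; each test repeated four times.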

Heyndrickxia coagulans = assay: Antimicrobial activity against Bacillus coagulans CIP 6625 after 24 to 48 hrs by agar dilution method; how it was run: as §1
Saccharomyces cerevisiae = assay: Antimicrobial activity against Saccharomyces cerevisiae ATCC 4226 after 48 to 72 hrs by agar dilution method; how it was run: as §2
Fusarium verticillioides = assay: Antimicrobial activity against Fusarium moniliforme after 48 to 72 hrs by agar dilution method; how it was run: as §2
Staphylococcus aureus = assay: Antimicrobial activity against Staphylococcus aureus CIP 7625 after 24 to 48 hrs by agar dilution method; how it was run: as §1
Salmonella enterica = assay: Antimicrobial activity against Salmonella enterica CIP 81.3 after 24 to 48 hrs by agar dilution method; how it was run: as §1
Penicillium expansum = assay: Antimicrobial activity against Penicillium expansum after 48 to 72 hrs by agar dilution method; how it was run: as §2
Pseudomonas aeruginosa = assay: Antimicrobial activity against Pseudomonas aeruginosa CIP A22 after 24 to 48 hrs by agar dilution method; how it was run: as §1
Bacillus subtilis = assay: Antimicrobial activity against Bacillus subtilis ATCC 6633 after 24 to 48 hrs by agar dilution method; how it was run: as §1
Fusarium equiseti = assay: Antimicrobial activity against Fusarium equiseti after 48 to 72 hrs by agar dilution method; how it was run: as §2
Escherichia coli = assay: Antimicrobial activity against Escherichia coli ATCC 10536 after 24 to 48 hrs by agar dilution method; how it was run: as §1
Klebsiella pneumoniae = assay: Antimicrobial activity against Klebsiella pneumoniae CIP 82.91 after 24 to 48 hrs by agar dilution method; how it was run: as §1
Aspergillus carbonarius = assay: Antimicrobial activity against Aspergillus carbonarius M333 after 48 to 72 hrs by agar dilution method; how it was run: as §2
Candida albicans = assay: Antimicrobial activity against Candida albicans IPA 200 after 48 to 72 hrs by agar dilution method; how it was run: as §2
Fusarium oxysporum = assay: Antimicrobial activity against Fusarium oxysporum f.sp. lini (Foln 3-5) after 48 to 72 hrs by agar dilution method; how it was run: as §2
[1] = system: Agrobacterium tumefaciens; assay: Antimicrobial activity against Agrobacterium tumefaciens no. 2410 LB after 24 to 48 hrs by agar dilution method; how it was run: as §1

CCC(=O)Nc1c2sscc-2n(C)c1=O [AUREOTHRICIN]
MIC (Listeria monocytogenes): > 100 µg/mL
MIC (Micrococcus luteus): 20 µg/mL (≈ 82.5 µM)
MIC (Umbelopsis ramanniana): 20 µg/mL (≈ 82.5 µM)
MIC (Fusarium culmorum): 20 µg/mL (≈ 82.5 µM)
MIC (Fusarium graminearum): 75 µg/mL (≈ 310 µM)
MIC (Heyndrickxia coagulans): 20 µg/mL (≈ 82.5 µM)
MIC (Saccharomyces cerevisiae): 40 µg/mL (≈ 165 µM)
MIC (Fusarium verticillioides): 75 µg/mL (≈ 310 µM)
MIC (Staphylococcus aureus): 100 µg/mL (≈ 413 µM)
MIC (Salmonella enterica): > 100 µg/mL
MIC (Penicillium expansum): 20 µg/mL (≈ 82.5 µM)
MIC (Pseudomonas aeruginosa): > 100 µg/mL
MIC (Bacillus subtilis): 20 µg/mL (≈ 82.5 µM)
MIC (Fusarium equiseti): 20 µg/mL (≈ 82.5 µM)
MIC (Escherichia coli): 75 µg/mL (≈ 310 µM)
MIC (Klebsiella pneumoniae): > 100 µg/mL
MIC (Aspergillus carbonarius): 40 µg/mL (≈ 165 µM)
MIC (Candida albicans): 75 µg/mL (≈ 310 µM)
MIC (Fusarium oxysporum): 40 µg/mL (≈ 165 µM)
MIC [1]: > 100 µg/mL

Cn1c2cssc-2c(NC=O)c1=O [FORMYLPYRROTHINE]
MIC (Listeria monocytogenes): 20 µg/mL (≈ 93.3 µM)
MIC (Micrococcus luteus): 3 µg/mL (≈ 14 µM)
MIC (Umbelopsis ramanniana): 10 µg/mL (≈ 46.7 µM)
MIC (Fusarium culmorum): 10 µg/mL (≈ 46.7 µM)
MIC (Fusarium graminearum): 40 µg/mL (≈ 187 µM)
MIC (Heyndrickxia coagulans): 2 µg/mL (≈ 9.33 µM)
MIC (Saccharomyces cerevisiae): 75 µg/mL (≈ 350 µM)
MIC (Fusarium verticillioides): 75 µg/mL (≈ 350 µM)
MIC (Staphylococcus aureus): 2 µg/mL (≈ 9.33 µM)
MIC (Salmonella enterica): > 100 µg/mL
MIC (Penicillium expansum): 3 µg/mL (≈ 14 µM)
MIC (Pseudomonas aeruginosa): > 100 µg/mL
MIC (Bacillus subtilis): 2 µg/mL (≈ 9.33 µM)
MIC (Fusarium equiseti): 10 µg/mL (≈ 46.7 µM)
MIC (Escherichia coli): 40 µg/mL (≈ 187 µM)
MIC (Klebsiella pneumoniae): > 100 µg/mL
MIC (Aspergillus carbonarius): 50 µg/mL (≈ 233 µM)
MIC (Candida albicans): 75 µg/mL (≈ 350 µM)
MIC (Fusarium oxysporum): 30 µg/mL (≈ 140 µM)
MIC [1]: > 100 µg/mL

CCCCC(=O)Nc1c2sscc-2n(C)c1=O [VALERYLPYRROTHINE]
MIC (Listeria monocytogenes): > 100 µg/mL
MIC (Micrococcus luteus): 40 µg/mL (≈ 148 µM)
MIC (Umbelopsis ramanniana): 10 µg/mL (≈ 37 µM)
MIC (Fusarium culmorum): 20 µg/mL (≈ 74 µM)
MIC (Fusarium graminearum): 75 µg/mL (≈ 277 µM)
MIC (Heyndrickxia coagulans): 20 µg/mL (≈ 74 µM)
MIC (Saccharomyces cerevisiae): 10 µg/mL (≈ 37 µM)
MIC (Fusarium verticillioides): 75 µg/mL (≈ 277 µM)
MIC (Staphylococcus aureus): 75 µg/mL (≈ 277 µM)
MIC (Salmonella enterica): > 100 µg/mL
MIC (Penicillium expansum): 20 µg/mL (≈ 74 µM)
MIC (Pseudomonas aeruginosa): > 100 µg/mL
MIC (Bacillus subtilis): 20 µg/mL (≈ 74 µM)
MIC (Fusarium equiseti): 20 µg/mL (≈ 74 µM)
MIC (Escherichia coli): > 100 µg/mL
MIC (Klebsiella pneumoniae): > 100 µg/mL
MIC (Aspergillus carbonarius): 20 µg/mL (≈ 74 µM)
MIC (Candida albicans): 20 µg/mL (≈ 74 µM)
MIC (Fusarium oxysporum): 50 µg/mL (≈ 185 µM)
MIC [1]: > 100 µg/mL
